Results from ChEMBL document CHEMBL1154438, “Synthesis, spectral studies and antiamoebic activity of new 1-N-substituted thiocarbamoyl-3-phenyl-2-pyrazolines” (Eur J Med Chem, 2009).

These compounds were tested on Entamoeba histolytica (assay: Antiamoebic activity against Entamoeba histolytica HM-1:IMSS after 72 hrs by microdilution assay).
Assay type: functional, organism-based
Procedure, shortened: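 E. histolytica trophozoites grown in TYIS-33 medium; compounds dissolved in DMSO and diluted in medium to a 1 mg/mL stock, then two-fold serial dilutions in wells. Inoculum 1.7 × 10⁴ organisms/well, gassed with nitrogen, 37 °C for 72 h. Cells methanol-fixed and eosin-stained, dye released with 0.1 N NaOH, OD 490 nm read. Percent inhibition versus log dose, IC50 from linear regression.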
`CN(Cc1ccccc1)C(=S)N1CCC(c2cccc(Cl)c2)=N1` gave an IC50 of 2910 nM. With `S=C(N1CCCC1)N1CCC(c2cccc(Cl)c2)=N1` the IC50 was 2310 nM. In the case of `CN(Cc1ccccc1)C(=S)N1CCC(c2cccc(Br)c2)=N1`, the IC50 is reported as 4440 nM. Compound `S=C(N1CCCCCC1)N1CCC(c2ccccc2)=N1` has an IC50 of 4390 nM. `S=C(N1CCCCCC1)N1CCC(c2cccc(Br)c2)=N1` showed an IC50 of 1090 nM. Compound `S=C(N1CCCCCC1)N1CCC(c2cccc(Cl)c2)=N1` has an IC50 of 890 nM. With `CN(C(=S)N1CCC(c2cccc(Br)c2)=N1)C1CCCCC1` the IC50 was 5250 nM. With `CN(C(=S)N1CCC(c2cccc(Cl)c2)=N1)C1CCCCC1` the IC50 was 3710 nM. For `S=C(N1CCC(c2ccccc2)=N1)N1CCCc2ccccc21`, the IC50 was 6190 nM. Compound `S=C(N1CCC(c2cccc(Cl)c2)=N1)N1CCCc2ccccc21` has an IC50 of 1770 nM. In the case of `Cc1ccccc1NC(=S)N1CCC(c2ccccc2)=N1`, the IC50 is reported as 4780 nM. `Cc1ccccc1NC(=S)N1CCC(c2cccc(Br)c2)=N1` was tested, and the IC50 was 3820 nM. `S=C(N1CCCC1)N1CCC(c2ccccc2)=N1` gave an IC50 of 3730 nM. Work on `Cc1ccccc1NC(=S)N1CCC(c2cccc(Cl)c2)=N1` yielded an IC50 of 1680 nM. With `Cc1cccc(NC(=S)N2CCC(c3ccccc3)=N2)c1` the IC50 was 5010 nM. Compound `Cc1cccc(NC(=S)N2CCC(c3cccc(Br)c3)=N2)c1` has an IC50 of 3350 nM. Compound `Cc1cccc(NC(=S)N2CCC(c3cccc(Cl)c3)=N2)c1` has an IC50 of 2810 nM. In the case of `Cc1ccc(NC(=S)N2CCC(c3cccc(Br)c3)=N2)cc1`, the IC50 is reported as 5330 nM. For `Cc1ccc(NC(=S)N2CCC(c3cccc(Cl)c3)=N2)cc1`, the IC50 was 2400 nM. Work on `Fc1ccc(NC(=S)N2CCC(c3ccccc3)=N2)c(F)c1` yielded an IC50 of 1760 nM. In the case of `Fc1ccc(NC(=S)N2CCC(c3cccc(Cl)c3)=N2)c(F)c1`, the IC50 is reported as 510 nM. `S=C(NC1C2CC3CC(C2)CC1C3)N1CCC(c2ccccc2)=N1` (stereo not given) showed an IC50 of 1790 nM. For `S=C(NC1C2CC3CC(C2)CC1C3)N1CCC(c2cccc(Br)c2)=N1` (stereo not given), the IC50 was 580 nM. `CN(C(=S)N1CCC(c2ccccc2)=N1)C1CCCCC1` gave an IC50 of 5940 nM. `CN(Cc1ccccc1)C(=S)N1CCC(c2ccccc2)=N1` showed an IC50 of 7310 nM. Compound `S=C(N1CCCC1)N1CCC(c2cccc(Br)c2)=N1` has an IC50 of 2820 nM. In the case of `S=C(NC1C2CC3CC(C2)CC1C3)N1CCC(c2cccc(Cl)c2)=N1` (stereo not given), the IC50 is reported as 470 nM. In the case of `S=C(N1CCC(c2cccc(Br)c2)=N1)N1CCCc2ccccc21`, the IC50 is reported as 2780 nM. Work on `Fc1ccc(NC(=S)N2CCC(c3cccc(Br)c3)=N2)c(F)c1` yielded an IC50 of 670 nM. `Cc1ccc(NC(=S)N2CCC(c3ccccc3)=N2)cc1` showed an IC50 of 9560 nM.
